Publication PMC11568772 (Drug Design, Development and Therapy, 2024)

Legend:
[1] = test system: HCT-116, HePG-2, HeLa and MCF-7 cells; assay: MTT cytotoxicity summarised over the 4 cancer cell lines; assay type: cell-based; details: Homo sapiens, read-out: IC50 range of one compound over the cancer cell lines
Procedure, shortened: (§1)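 Cells were grown in medium with 10% FBS, penicillin/streptomycin, 37°C, 5% CO2, then seeded at 1.0×10^4 cells/well and held 48 h. Test compound was added at 1.56, 3.125, 6.25, 12.5, 25, 50 and 100, for 24 h. MTT (5 mg/mL stock) was added for 4 h, formazan dissolved in DMSO and A570 read. Viability was taken relative to untreated wells. IC50 came from a Boltzmann sigmoidal fit, in triplicate, mean ± SD.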

[2] = test system: human cervical (Hela) carcinoma cell line; assay: MTT cytotoxicity, Hela; assay type: cell-based; details: 24 h, read-out: IC50 Hela
Procedure, shortened: as §1

[3] = test system: breast cancer (MCF-7) cell line; assay: MTT cytotoxicity, MCF-7; assay type: cell-based; details: Homo sapiens, MCF7, 24 h, read-out: IC50 MCF-7
Procedure, shortened: as §1

[4] = test system: colorectal (HCT116) carcinoma cell line; assay: MTT cytotoxicity, HCT-116; assay type: cell-based; details: Homo sapiens, HCT-116, 24 h, read-out: IC50 HCT-116
[5] = test system: hepatocellular (HePG2) carcinoma cell line; assay: MTT cytotoxicity, HePG-2; assay type: cell-based; details: Homo sapiens, HepG2, 24 h, read-out: IC50 HePG-2
[6] = test system: WI-38 normal fibroblast cells; assay: MTT cytotoxicity towards normal human cells WI-38; assay type: cell-based; details: WI-38, 24 h, read-out: IC50 WI-38
VEGFR-2 enzyme = VEGFR-2 enzyme (Homo sapiens, UniProt P35968); assay: VEGFR-2 kinase inhibitory assay; assay type: biochemical; details: for inhibition at 0.01 µM: read-out: % Inhibition 0.01 μM, VEGFR-2 enzyme, 0.01 μM; for inhibition at 0.1 µM: read-out: % Inhibition 0.1 μM, VEGFR-2 enzyme, 0.1 μM; for inhibition at 1 µM: read-out: % Inhibition 1 μM, VEGFR-2 enzyme, 1 μM; for inhibition at 10 µM: read-out: % Inhibition 10 μM, VEGFR-2 enzyme, 10 μM; for inhibition at 100 µM: read-out: % Inhibition 100 μM, VEGFR-2 enzyme, 100 μM
VEGFR-2 = details: read-out: IC50 VEGFR-2; reference medicine pazopanib; cited from earlier work
[7] = test system: VEGF-induced proliferation; details: read-out: IC50 VEGF-induced proliferation; cited from earlier work
MCF-7 cells [8] = assay: Cell cycle analysis by PI staining and flow cytometry; assay type: cell-based, human; details: MCF-7, 24 h at IC50 of the compound
MCF-7 cells [9] = assay: Annexin V-FITC/PI apoptosis assay; assay type: cell-based, human; details: MCF-7, 24 hours of incubation
Procedure, shortened: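 MCF-7 cells were treated with test compound for 24 h, with DMSO as control. 1–5×10^5 cells were pelleted by centrifugation and resuspended in binding buffer. They were stained with Annexin V-FITC and PI for 5 min at room temperature in the dark, then analysed by flow cytometry. Quadrants: Q1 necrotic, Q2 late apoptotic, Q3 live, Q4 early apoptotic.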

[10] = test system: prostate cancer PC3 cell line; details: read-out: IC50 PC3 cell line; cited from earlier work

Chain of VEGFR-2 enzyme (P35968 20-1356): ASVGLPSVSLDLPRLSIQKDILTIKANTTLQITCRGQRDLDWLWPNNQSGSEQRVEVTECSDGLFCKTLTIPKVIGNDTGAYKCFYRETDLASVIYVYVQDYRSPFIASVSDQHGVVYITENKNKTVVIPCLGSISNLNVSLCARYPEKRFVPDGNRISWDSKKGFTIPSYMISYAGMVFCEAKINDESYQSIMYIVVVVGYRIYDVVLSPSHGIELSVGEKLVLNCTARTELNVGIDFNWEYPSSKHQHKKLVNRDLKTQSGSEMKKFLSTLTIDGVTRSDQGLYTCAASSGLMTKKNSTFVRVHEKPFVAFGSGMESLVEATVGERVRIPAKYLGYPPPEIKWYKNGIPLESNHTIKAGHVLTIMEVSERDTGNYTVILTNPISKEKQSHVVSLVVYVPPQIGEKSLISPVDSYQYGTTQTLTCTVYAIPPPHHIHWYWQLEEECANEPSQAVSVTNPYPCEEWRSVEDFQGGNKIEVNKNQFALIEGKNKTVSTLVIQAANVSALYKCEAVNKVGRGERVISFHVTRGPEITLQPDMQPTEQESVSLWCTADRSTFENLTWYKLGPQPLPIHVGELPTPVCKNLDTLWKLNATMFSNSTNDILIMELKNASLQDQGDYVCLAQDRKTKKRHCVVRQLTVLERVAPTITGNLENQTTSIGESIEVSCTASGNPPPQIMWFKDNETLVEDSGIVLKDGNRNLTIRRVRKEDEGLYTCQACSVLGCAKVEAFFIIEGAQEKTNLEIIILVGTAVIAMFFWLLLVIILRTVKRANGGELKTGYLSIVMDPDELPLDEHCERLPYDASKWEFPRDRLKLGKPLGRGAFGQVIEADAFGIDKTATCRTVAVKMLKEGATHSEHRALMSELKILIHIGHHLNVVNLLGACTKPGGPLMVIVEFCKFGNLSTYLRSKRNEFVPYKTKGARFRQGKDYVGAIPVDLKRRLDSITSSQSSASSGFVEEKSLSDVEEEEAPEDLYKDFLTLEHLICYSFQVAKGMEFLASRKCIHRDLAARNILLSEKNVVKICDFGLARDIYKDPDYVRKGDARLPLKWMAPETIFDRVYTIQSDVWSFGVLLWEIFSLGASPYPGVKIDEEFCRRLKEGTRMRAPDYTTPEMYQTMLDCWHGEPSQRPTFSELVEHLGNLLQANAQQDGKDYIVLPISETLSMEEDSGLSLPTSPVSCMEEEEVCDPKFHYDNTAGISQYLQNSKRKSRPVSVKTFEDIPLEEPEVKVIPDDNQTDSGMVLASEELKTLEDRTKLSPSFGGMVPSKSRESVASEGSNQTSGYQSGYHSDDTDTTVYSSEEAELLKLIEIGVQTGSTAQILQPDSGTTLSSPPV

Row | SMILES | IC50 [1] [µM] | IC50 [2] [µM] | IC50 [3] [µM] | IC50 [4] [µM] | IC50 [5] [µM] | IC50 [6] [µM] | further results
1 | O=C(NCCSc1nc2cc(Cl)ccc2c(=O)n1-c1ccccc1)Nc1ccc(Cl)cc1 [Compound 5k, 1-(2-((7-Chloro-4-Oxo-3-Phenyl-3,4-Dihydroquinazolin-2-Yl)thio)ethyl)-3-(4-Chlorophenyl)urea] | 23.4 to 40.9 | 38 ± 2.5 | 32.9 ± 2.3 | 23.4 ± 2.1 | 40.9 ± 2.6 | > 100 | 
2 | COc1ccc(CNC(=O)NCCSc2nc3cc(Cl)ccc3c(=O)n2-c2ccccc2)cc1 [Compound 5o, 1-(2-((7-Chloro-4-Oxo-3-Phenyl-3,4-Dihydroquinazolin-2-Yl)thio)ethyl)-3-(4-Methoxybenzyl)urea] | 69.3 to 90.2 | 90.2 ± 4.8 | 86.5 ± 4.2 | 69.3 ± 3.9 | 84.3 ± 4.6 | 35.9 ± 2.3 | 
3 | O=C(NCCSc1nc2cc(Cl)ccc2c(=O)n1-c1ccccc1)Nc1ccc(Br)cc1 [Compound 5l, 1-(4-Bromophenyl)-3-(2-((7-Chloro-4-Oxo-3-Phenyl-3,4-Dihydroquinazolin-2-Yl)thio)ethyl)urea] | 28.6 to 49.4 | 49.4 ± 2.9 | 37.2 ± 2.5 | 28.6 ± 2.3 | 44.7 ± 2.9 | > 100 | 
4 | O=C(NCCSc1nc2ccccc2c(=O)n1-c1ccccc1)Nc1ccc(C(F)(F)F)cc1 [Compound 5d, 1-(2-((4-Oxo-3-Phenyl-3,4-Dihydroquinazolin-2-Yl)thio)ethyl)-3-(4-(Trifluoromethyl)phenyl)urea] | 2.39 to 8.94 | 8.94 ± 0.7 | 4.81 ± 0.2 | 6.09 ± 2.2 | 2.39 ± 0.1 | 36.3 ± 2.4 | IC50 (VEGFR-2 enzyme): 0.274 µM; inhibition at 0.01 µM (VEGFR-2 enzyme): 25.5%; inhibition at 0.1 µM (VEGFR-2 enzyme): 38.9%; inhibition at 1 µM (VEGFR-2 enzyme): 60.4%; inhibition at 10 µM (VEGFR-2 enzyme): 83.5%; inhibition at 100 µM (VEGFR-2 enzyme): 91%
5 | O=C(NCCSc1nc2ccccc2c(=O)n1-c1ccccc1)NCc1ccc(Cl)cc1 [Compound 5g, 1-(4-Chlorobenzyl)-3-(2-((4-Oxo-3-Phenyl-3,4-Dihydroquinazolin-2-Yl)thio)ethyl)urea] | 35.3 to 53.7 | 53.7 ± 3.1 | 39.6 ± 2.6 | 35.3 ± 2.6 | 47.2 ± 3.1 | 86 ± 4.8 | 
7 | COc1cc2c(Oc3ccc4[nH]c(C)cc4c3F)ncnc2cc1OCCCN1CCCC1 [Cediranib] |  |  |  |  |  |  | IC50 [7]: < 0.001 µM
8 | COc1ccc(CNC(=O)NCCSc2nc3ccccc3c(=O)n2-c2ccccc2)cc1 [Compound 5f, 1-(4-Methoxybenzyl)-3-(2-((4-Oxo-3-Phenyl-3,4-Dihydroquinazolin-2-Yl)thio)ethyl)urea] | 14.8 to 34.2 | 31.5 ± 2.3 | 18.7 ± 1.5 | 14.8 ± 1.3 | 34.2 ± 2.4 | 91.4 ± 5.1 | 
9 | O=C(NCCSc1nc2cc(Cl)ccc2c(=O)n1-c1ccccc1)NCc1ccc(Cl)cc1 [Compound 5p, 1-(2-((7-Chloro-4-Oxo-3-Phenyl-3,4-Dihydroquinazolin-2-Yl)thio)ethyl)-3-(4-Chlorobenzyl)urea] | 7.99 to 14.3 | 14.3 ± 1.2 | 7.99 ± 0.5 | 8.32 ± 0.7 | 9.72 ± 0.7 | 56.9 ± 3.3 | IC50 (VEGFR-2 enzyme): 0.117 µM; inhibition at 0.01 µM (VEGFR-2 enzyme): 31.4%; inhibition at 0.1 µM (VEGFR-2 enzyme): 44.4%; inhibition at 1 µM (VEGFR-2 enzyme): 70.5%; inhibition at 10 µM (VEGFR-2 enzyme): 88.3%; inhibition at 100 µM (VEGFR-2 enzyme): 93.5%; Cell Cycle Distribution (%) G2-M (MCF-7 cells [8]; DMSO control 16.75): 7.82%; Cell Cycle Distribution (%) S (MCF-7 cells [8]; DMSO control 29.16): 35.02%; Cell Cycle Distribution (%) G0-G1 (MCF-7 cells [8]; DMSO control 54.09): 57.16%; necrosis (Q1) (MCF-7 cells [9]): 4.23%; late apoptosis (Q2) (MCF-7 cells [9]; control 0.27%): 12.51%; early apoptosis (Q4) (MCF-7 cells [9]; control 0.61%): 26.11%; total apoptosis (MCF-7 cells [9]; control 2.29%): 42.85%
10 | O=C(NCCSc1nc2cc(Cl)ccc2c(=O)n1-c1ccccc1)NCCc1ccc(Cl)cc1 [Compound 5r, 1-(2-((7-Chloro-4-Oxo-3-Phenyl-3,4-Dihydroquinazolin-2-Yl)thio)ethyl)-3-(4-Chlorophenethyl)urea] | 10.7 to 22.4 | 22.4 ± 1.7 | 10.7 ± 0.9 | 13.2 ± 1.1 | 17.7 ± 1.4 | 74.2 ± 4.1 | 
11 | O=C(NCCSc1nc2ccccc2c(=O)n1-c1ccccc1)NCCc1ccccc1 [Compound 5h, 1-(2-((4-Oxo-3-Phenyl-3,4-Dihydroquinazolin-2-Yl)thio)ethyl)-3-Phenethylurea] |  | 11.6 ± 0.9 | 13.9 ± 1.1 | 5.89 ± 0.3 | 6.74 ± 0.5 | 41.1 ± 2.6 | IC50 (VEGFR-2 enzyme): 0.215 µM; % Inhibition 1 μM (VEGFR-2 enzyme; VEGFR-2 enzyme, 1 μM): 65.78%; % Inhibition 100 μM (VEGFR-2 enzyme; VEGFR-2 enzyme, 100 μM): 93.07%; inhibition at 0.01 µM (VEGFR-2 enzyme): 25.3%; inhibition at 0.1 µM (VEGFR-2 enzyme): 40.1%; inhibition at 10 µM (VEGFR-2 enzyme): 86.1%
12 | O=C(NCCSc1nc2cc(Cl)ccc2c(=O)n1-c1ccccc1)NCCc1ccccc1 [Compound 5q, 1-(2-((7-Chloro-4-Oxo-3-Phenyl-3,4-Dihydroquinazolin-2-Yl)thio)ethyl)-3-Phenethylurea] |  | 45.2 ± 2.7 | 24.6 ± 2 | 32.5 ± 2.5 | 41.6 ± 2.8 | 53 ± 3.1 | 
13 | O=C(NCCSc1nc2ccccc2c(=O)n1-c1ccccc1)NCCc1ccc(Cl)cc1 [Compound 5i, 1-(4-Chlorophenethyl)-3-(2-((4-Oxo-3-Phenyl-3,4-Dihydroquinazolin-2-Yl)thio)ethyl)urea] | 39.1 to 58.3 | 58.3 ± 3.3 | 43.1 ± 2.8 | 39.1 ± 2.7 | 49.8 ± 3.2 | > 100 | 
14 | COc1ccc(NC(=O)NCCSc2nc3cc(Cl)ccc3c(=O)n2-c2ccccc2)cc1 [Compound 5j, 1-(2-((7-Chloro-4-Oxo-3-Phenyl-3,4-Dihydroquinazolin-2-Yl)thio)ethyl)-3-(4-Methoxyphenyl)urea] | 9.51 to 16 | 19.1 ± 1.4 | 16 ± 1.3 | 9.51 ± 0.9 | 12.3 ± 1 | 38.5 ± 2.5 | 
15 | O=C(NCCSc1nc2ccccc2c(=O)n1-c1ccccc1)Nc1ccc(Br)cc1 [Compound 5c, 1-(4-Bromophenyl)-3-(2-((4-Oxo-3-Phenyl-3,4-Dihydroquinazolin-2-Yl)thio)ethyl)urea] | 48.2 to 67.7 | 67.7 ± 3.9 | 55.1 ± 3.2 | 48.2 ± 3 | 57.8 ± 3.6 | > 100 | 
16 | COc1ccc(NC(=O)NCCSc2nc3ccccc3c(=O)n2-c2ccccc2)cc1 [Compound 5a, 1-(4-Methoxyphenyl)-3-(2-((4-Oxo-3-Phenyl-3,4-Dihydroquinazolin-2-Yl)thio)ethyl)urea] | 62.7 to 83.4 | 83.4 ± 4.4 | 79.5 ± 3.9 | 62.7 ± 3.6 | 81.3 ± 4.3 | 29.4 ± 2.1 | 
17 | CNC(=O)c1cc(Oc2ccc(NC(=O)Nc3ccc(Cl)c(C(F)(F)F)c3)cc2)ccn1 [SOR, Sorafenib, reference compound] |  |  | 4.17 ± 0.2 |  |  |  | IC50 [10]: 17.3 µM
18 | O=C(NCCSc1nc2ccccc2c(=O)n1-c1ccccc1)Nc1ccc(Cl)cc1 [Compound 5b, 1-(4-Chlorophenyl)-3-(2-((4-Oxo-3-Phenyl-3,4-Dihydroquinazolin-2-Yl)thio)ethyl)urea] | 77.3 to 100 | > 100 | 92.2 ± 4.7 | 77.3 ± 4.2 | 88.5 ± 4.8 | 64.3 ± 3.7 | 
19 | O=C(NCCSc1nc2cc(Cl)ccc2c(=O)n1-c1ccccc1)Nc1ccc(C(F)(F)F)cc1 [Compound 5m, 1-(2-((7-Chloro-4-Oxo-3-Phenyl-3,4-Dihydroquinazolin-2-Yl)thio)ethyl)-3-(4-(Trifluoromethyl)phenyl)urea] | 18.1 to 30.7 | 27.9 ± 2.1 | 21.4 ± 1.8 | 18.1 ± 1.5 | 30.7 ± 2.2 | 76.3 ± 4.3 | 
20 | O=C(NCCSc1nc2ccccc2c(=O)n1-c1ccccc1)NCc1ccccc1 [Compound 5e, 1-Benzyl-3-(2-((4-Oxo-3-Phenyl-3,4-Dihydroquinazolin-2-Yl)thio)ethyl)urea] |  | 75.3 ± 4.2 | 72.8 ± 3.6 | 54.9 ± 3.3 | 65.7 ± 3.8 | > 100 | 
21 | O=C(NCCSc1nc2cc(Cl)ccc2c(=O)n1-c1ccccc1)NCc1ccccc1 [Compound 5n, 1-Benzyl-3-(2-((7-Chloro-4-Oxo-3-Phenyl-3,4-Dihydroquinazolin-2-Yl)thio)ethyl)urea] |  | 61.5 ± 3.7 | 48.7 ± 3 | 44.2 ± 2.8 | 52.4 ± 3.4 | 73.6 ± 3.9 | 
